# Laboratory results published in ChEMBL document CHEMBL1124418, “Antitumor agents. 100. Inhibition of human DNA topoisomerase II by cytotoxic ether and ester derivatives of podophyllotoxin and alpha-peltatin” (1989).
# Key:
# [1] = molecular target: DNA topoisomerase II (Homo sapiens) (UniProt P11388+Q02880); test: Compound was tested for inhibition against human DNA topoisomerase II; type: protein assay; design: concentration or dose not given beside the values; details: concentration not given here
# [2] = Compound was tested for in vitro cytotoxicity in KB cells after 3 days of incubation; type: functional; details: Homo sapiens, 72 h, read-out: ED50 (the source's name)
# Method in brief: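 KB human tumor cells exposed to drug for 3 days; read-out was cell number. ED50 was taken as the drug concentration giving 50% reduction in cell number. Values are marked as preliminary.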
SMILES,inhibition [1] [%],EC50 [2] [µg/mL]
CCC(=O)O[C@@H]1c2cc3c(cc2[C@@H](c2cc(OC)c(O)c(OC)c2)[C@H]2C(=O)OC[C@@H]21)OCO3,0,1
COc1cc([C@@H]2c3cc4c(c(O[C@@H]5O[C@@H](CO)[C@@H](O)[C@H](O)[C@@H]5O)c3C[C@H]3COC(=O)[C@@H]32)OCO4)cc(OC)c1O,25,1.1
COc1cc([C@@H]2c3cc4c(cc3[C@@H](OC(=O)c3ccccc3C(=O)O)[C@H]3COC(=O)[C@H]23)OCO4)cc(OC)c1O,–,0.8
CCS[C@@H]1c2cc3c(cc2[C@@H](c2cc(OC)c(O)c(OC)c2)[C@H]2C(=O)OC[C@@H]21)OCO3,25,1.1
CCO[C@@H]1c2cc3c(cc2[C@@H](c2cc(OC)c(O)c(OC)c2)[C@H]2C(=O)OC[C@@H]21)OCO3,25,1.1
COc1cc([C@@H]2c3cc4c(c(OC)c3C[C@H]3COC(=O)[C@@H]32)OCO4)cc(OC)c1O,25,0.001
COc1cc([C@@H]2c3cc4c(cc3[C@@H](OC(=O)CCC(=O)O)[C@H]3COC(=O)[C@H]23)OCO4)cc(OC)c1O,0,1
COc1cc([C@@H]2c3cc4c(cc3[C@@H](O)[C@H]3COC(=O)[C@H]23)OCO4)cc(OC)c1O [4'-DEMETHYLEPIPODOPHYLLOTOXIN],50,0.06
C/C=C\C(=O)O[C@@H]1c2cc3c(cc2[C@@H](c2cc(OC)c(O)c(OC)c2)[C@H]2C(=O)OC[C@@H]21)OCO3,–,0.9
COc1cc([C@@H]2c3cc4c(cc3[C@@H](O[C@@H]3O[C@@H]5CO[C@@H](C)O[C@H]5[C@H](O)[C@H]3O)[C@H]3COC(=O)[C@H]23)OCO4)cc(OC)c1O [ETOPOSIDE],> 88,0.12
COc1cc([C@@H]2c3cc4c(c(OC(=O)OCc5ccccc5)c3C[C@H]3COC(=O)[C@@H]32)OCO4)cc(OC)c1O,25,0.01
CCC(=O)Oc1c2c(cc3c1OCO3)[C@@H](c1cc(OC)c(O)c(OC)c1)[C@H]1C(=O)OC[C@@H]1C2,25,0.005
COc1cc([C@@H]2c3cc4c(cc3[C@@H](OC(=O)Cc3ccccc3)[C@H]3COC(=O)[C@H]23)OCO4)cc(OC)c1O,–,0.00028
COc1cc([C@@H]2c3cc4c(cc3[C@@H](OC)[C@H]3COC(=O)[C@H]23)OCO4)cc(OC)c1O,25,1.1
COc1cc([C@@H]2c3cc4c(c(O[C@@H]5O[C@H]6CO[C@@H](C)O[C@H]6[C@H](O)[C@@H]5O)c3C[C@H]3COC(=O)[C@@H]32)OCO4)cc(OC)c1O,–,2
COc1cc([C@@H]2c3cc4c(c(OC(C)=O)c3C[C@H]3COC(=O)[C@@H]32)OCO4)cc(OC)c1O,0,0.01
COc1cc([C@@H]2c3cc4c(cc3[C@@H](OC(C)=O)[C@H]3COC(=O)[C@H]23)OCO4)cc(OC)c1O,25,0.2
CCCC(=O)Oc1c2c(cc3c1OCO3)[C@@H](c1cc(OC)c(O)c(OC)c1)[C@H]1C(=O)OC[C@@H]1C2,25,0.004
COc1cc([C@@H]2c3cc4c(c(OC(=O)Cc5ccccc5)c3C[C@H]3COC(=O)[C@@H]32)OCO4)cc(OC)c1O,–,0.01
COc1cc([C@@H]2c3cc4c(c(O)c3C[C@H]3COC(=O)[C@@H]32)OCO4)cc(OC)c1O,0,0.09
COc1cc([C@@H]2c3cc4c(c(O[C@@H]5O[C@H]6CO[C@@H](c7cccs7)O[C@H]6[C@H](O)[C@@H]5O)c3C[C@H]3COC(=O)[C@@H]32)OCO4)cc(OC)c1O,25,2
COc1cc([C@@H]2c3cc4c(c(OC(=O)CCC(=O)O)c3C[C@H]3COC(=O)[C@@H]32)OCO4)cc(OC)c1O,0,0.01
